Source: ChEMBL document CHEMBL5058577, “EUbOPEN Chemogenomics Library 2 (Multiplex)” (2022)

Test system: U2OS
Assay: Multiplex assay against U2OS
Format: toxicity, cell-based
Conditions: human
In short: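 At seeding, live cells were stained with Hoechst33342, BioTracker Green Microtubule Cytoskeleton Dye, MitoTracker Red and Annexin V Alexa Fluor 680. After compound addition they were imaged on a CQ1 microscope at 37°C and 5% CO2, and CellPathfinder machine-learning gating sorted them into Hoechst high-intensity objects or normal cells, with normal cells further split into healthy, pyknosed or fragmented nuclei and pyknosed cells into mitotic or apoptotic. Tubulin, mitochondrial-mass and membrane-permeability phenotypes are given as per cents of cells with healthy nuclei.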

[1] = 12 h, 1 µM, compound concentration 1 uM, replicate 1
[2] = 12 h, 1 µM, compound concentration 1 uM, replicate 2
[3] = 12 h, 10 µM, compound concentration 10 uM, replicate 1
[4] = 12 h, 10 µM, compound concentration 10 uM, replicate 2
[5] = 24 h, 1 µM, compound concentration 1 uM, replicate 1
[6] = 24 h, 1 µM, compound concentration 1 uM, replicate 2
[7] = 24 h, 10 µM, compound concentration 10 uM, replicate 1
[8] = 24 h, 10 µM, compound concentration 10 uM, replicate 2
[9] = 48 h, 1 µM, compound concentration 1 uM, replicate 1
[10] = 48 h, 1 µM, compound concentration 1 uM, replicate 2
[11] = 48 h, 10 µM, compound concentration 10 uM, replicate 1
[12] = 48 h, 10 µM, compound concentration 10 uM, replicate 2

`Cl.N=C(N)NC(=O)Cc1c(Cl)cccc1Cl` [GUANFACINE HYDROCHLORIDE] was tested, and the “Population Apoptotic (%)” value [1] was 80%, the “Population Fragmented Nuclei (%)” value [1] was 28% and the “Population Healthy Nuclei (%)” value [1] was 55%. For the same molecule, the “Population Hoechst High Intensity Objects (%)” value [1] was 4%, the “Population Membrane Permeable-Phenotype (%)” value [1] was 5% and the “Population Mitochondria Different-Phenotype (%)” value [1] was 1%. For the same molecule, the “Population Mitotic Cells (%)” value [1] was 19%, the “Population Normal (%)” value [1] was 95% and the “Population Pyknosed Nuclei (%)” value [1] was 16%. The “Population Tubulin-Different-Phenotype (%)” value [1] was 2%, the “Total Cell Count” value [1] was 165 and the “Population Apoptotic (%)” value [2] was 100%. For the same molecule, the “Population Fragmented Nuclei (%)” value [2] was 20%, the “Population Healthy Nuclei (%)” value [2] was 72% and the “Population Hoechst High Intensity Objects (%)” value [2] was 2%. The “Population Membrane Permeable-Phenotype (%)” value [2] was 8%, the “Population Mitochondria Different-Phenotype (%)” value [2] was 2% and the “Population Mitotic Cells (%)” value [2] was 0%. The “Population Normal (%)” value [2] was 97%, the “Population Pyknosed Nuclei (%)” value [2] was 7% and the “Population Tubulin-Different-Phenotype (%)” value [2] was 6%. For the same molecule, the “Total Cell Count” value [2] was 129, the “Population Apoptotic (%)” value [3] was 87% and the “Population Fragmented Nuclei (%)” value [3] was 27%. The “Population Healthy Nuclei (%)” value [3] was 61%, the “Population Hoechst High Intensity Objects (%)” value [3] was 1% and the “Population Membrane Permeable-Phenotype (%)” value [3] was 10%. The “Population Mitochondria Different-Phenotype (%)” value [3] was 3%, the “Population Mitotic Cells (%)” value [3] was 12% and the “Population Normal (%)” value [3] was 98%. The “Population Pyknosed Nuclei (%)” value [3] was 11%, the “Population Tubulin-Different-Phenotype (%)” value [3] was 7% and the “Total Cell Count” value [3] was 280. The “Population Apoptotic (%)” value [4] was 77%, the “Population Fragmented Nuclei (%)” value [4] was 18% and the “Population Healthy Nuclei (%)” value [4] was 74%. For the same molecule, the “Population Membrane Permeable-Phenotype (%)” value [4] was 12%, the “Population Mitochondria Different-Phenotype (%)” value [4] was 7% and the “Population Mitotic Cells (%)” value [4] was 22%. The “Population Pyknosed Nuclei (%)” value [4] was 7%, the “Population Tubulin-Different-Phenotype (%)” value [4] was 10% and the “Total Cell Count” value [4] was 130. The “Population Apoptotic (%)” value [5] was 75%, the “Population Fragmented Nuclei (%)” value [5] was 32% and the “Population Healthy Nuclei (%)” value [5] was 56%. The “Population Hoechst High Intensity Objects (%)” value [5] was 3%, the “Population Membrane Permeable-Phenotype (%)” value [5] was 5% and the “Population Mitochondria Different-Phenotype (%)” value [5] was 3%. The “Population Mitotic Cells (%)” value [5] was 25%, the “Population Normal (%)” value [5] was 96% and the “Population Pyknosed Nuclei (%)” value [5] was 10%. For the same molecule, the “Population Tubulin-Different-Phenotype (%)” value [5] was 2%, the “Total Cell Count” value [5] was 194 and the “Population Apoptotic (%)” value [6] was 83%. The “Population Fragmented Nuclei (%)” value [6] was 18%, the “Population Healthy Nuclei (%)” value [6] was 74% and the “Population Hoechst High Intensity Objects (%)” value [6] was 0%. The “Population Membrane Permeable-Phenotype (%)” value [6] was 8%, the “Population Mitochondria Different-Phenotype (%)” value [6] was 4% and the “Population Mitotic Cells (%)” value [6] was 16%. For the same molecule, the “Population Normal (%)” value [6] was 99%, the “Population Pyknosed Nuclei (%)” value [6] was 7% and the “Population Tubulin-Different-Phenotype (%)” value [6] was 5%. The “Total Cell Count” value [6] was 160, the “Population Apoptotic (%)” value [7] was 84% and the “Population Fragmented Nuclei (%)” value [7] was 25%. For the same molecule, the “Population Healthy Nuclei (%)” value [7] was 64%, the “Population Hoechst High Intensity Objects (%)” value [7] was 0% and the “Population Membrane Permeable-Phenotype (%)” value [7] was 9%. The “Population Mitochondria Different-Phenotype (%)” value [7] was 2%, the “Population Mitotic Cells (%)” value [7] was 15% and the “Population Normal (%)” value [7] was 99%. The “Population Pyknosed Nuclei (%)” value [7] was 9%, the “Population Tubulin-Different-Phenotype (%)” value [7] was 4% and the “Total Cell Count” value [7] was 326. For the same molecule, the “Population Apoptotic (%)” value [8] was 83%, the “Population Fragmented Nuclei (%)” value [8] was 15% and the “Population Healthy Nuclei (%)” value [8] was 76%. The “Population Hoechst High Intensity Objects (%)” value [8] was 2%, the “Population Membrane Permeable-Phenotype (%)” value [8] was 10% and the “Population Mitochondria Different-Phenotype (%)” value [8] was 4%. For the same molecule, the “Population Mitotic Cells (%)” value [8] was 16%, the “Population Normal (%)” value [8] was 97% and the “Population Pyknosed Nuclei (%)” value [8] was 7%. The “Population Tubulin-Different-Phenotype (%)” value [8] was 5%, the “Total Cell Count” value [8] was 160 and the “Population Apoptotic (%)” value [9] was 89%. The “Population Fragmented Nuclei (%)” value [9] was 28%, the “Population Healthy Nuclei (%)” value [9] was 60% and the “Population Hoechst High Intensity Objects (%)” value [9] was 2%. For the same molecule, the “Population Membrane Permeable-Phenotype (%)” value [9] was 4%, the “Population Mitochondria Different-Phenotype (%)” value [9] was 3% and the “Population Mitotic Cells (%)” value [9] was 10%. The “Population Normal (%)” value [9] was 97%, the “Population Pyknosed Nuclei (%)” value [9] was 10% and the “Population Tubulin-Different-Phenotype (%)” value [9] was 3%. For the same molecule, the “Total Cell Count” value [9] was 262, the “Population Apoptotic (%)” value [10] was 90% and the “Population Fragmented Nuclei (%)” value [10] was 16%. The “Population Healthy Nuclei (%)” value [10] was 73%, the “Population Hoechst High Intensity Objects (%)” value [10] was 3% and the “Population Membrane Permeable-Phenotype (%)” value [10] was 8%. For the same molecule, the “Population Mitochondria Different-Phenotype (%)” value [10] was 4%, the “Population Mitotic Cells (%)” value [10] was 9% and the “Population Normal (%)” value [10] was 96%. For the same molecule, the “Population Tubulin-Different-Phenotype (%)” value [10] was 6%, the “Total Cell Count” value [10] was 217 and the “Population Apoptotic (%)” value [11] was 90%. For the same molecule, the “Population Fragmented Nuclei (%)” value [11] was 21%, the “Population Healthy Nuclei (%)” value [11] was 68% and the “Population Hoechst High Intensity Objects (%)” value [11] was 2%. For the same molecule, the “Population Membrane Permeable-Phenotype (%)” value [11] was 8%, the “Population Mitochondria Different-Phenotype (%)” value [11] was 3% and the “Population Mitotic Cells (%)” value [11] was 9%. For the same molecule, the “Population Normal (%)” value [11] was 97%, the “Population Pyknosed Nuclei (%)” value [11] was 10% and the “Population Tubulin-Different-Phenotype (%)” value [11] was 4%. The “Total Cell Count” value [11] was 440, the “Population Apoptotic (%)” value [12] was 95% and the “Population Fragmented Nuclei (%)” value [12] was 14%. The “Population Healthy Nuclei (%)” value [12] was 74%, the “Population Hoechst High Intensity Objects (%)” value [12] was 1% and the “Population Membrane Permeable-Phenotype (%)” value [12] was 10%. The “Population Mitochondria Different-Phenotype (%)” value [12] was 1%, the “Population Mitotic Cells (%)” value [12] was 4% and the “Population Normal (%)” value [12] was 98%. For the same molecule, the “Population Pyknosed Nuclei (%)” value [12] was 11%, the “Population Tubulin-Different-Phenotype (%)” value [12] was 3% and the “Total Cell Count” value [12] was 213.
